Measured values reported in ChEMBL document CHEMBL1129293 (J Med Chem, 1996).

Assays:
[1] = target: D(1A) dopamine receptor (Rattus norvegicus) (UniProt P18901); test: Affinity towards Dopamine receptor D1 was evaluated in rat striatal membrane using [3H]SCH-23,390 as radioligand; format: cell membranes; conditions: Striatum
Outline: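 Male Sprague-Dawley rats, 200–400 g; striatum dissected from coronal slices, used fresh or held at -70 °C. Membranes homogenized and twice centrifuged at 27000g in ice-cold 50 mM HEPES, 4.0 mM MgCl2, pH 7.4, final ca. 2.0 mg wet weight/mL. Incubation with [3H]SCH23390 at 37 °C for 15 min; bound radioactivity by liquid scintillation; protein by Lowry.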

[2] = organism: Rattus norvegicus; test: Evaluated for the maximum stimulation of adenylate cyclase in rat striatal tissue with respect to the maximum stimulation caused by dopamine; format: functional, Striatum
[3] = target: D(1A) dopamine receptor (Rattus norvegicus, UniProt P18901); test: Effective concentration was determined for the adenylate cyclase activity in rat striatal tissue as a measure of Dopamine receptor D1 functional activity; format: tissue-based, Striatum
[4] = target: D(2) dopamine receptor (Rattus norvegicus) (UniProt P61169); test: Affinity towards Dopamine receptor D2 was evaluated in rat striatal membrane using [3H]spiperone as radioligand; format: cell membranes; conditions: Striatum
Sequence of D(2) dopamine receptor (Rattus norvegicus) (P61169 whole entry): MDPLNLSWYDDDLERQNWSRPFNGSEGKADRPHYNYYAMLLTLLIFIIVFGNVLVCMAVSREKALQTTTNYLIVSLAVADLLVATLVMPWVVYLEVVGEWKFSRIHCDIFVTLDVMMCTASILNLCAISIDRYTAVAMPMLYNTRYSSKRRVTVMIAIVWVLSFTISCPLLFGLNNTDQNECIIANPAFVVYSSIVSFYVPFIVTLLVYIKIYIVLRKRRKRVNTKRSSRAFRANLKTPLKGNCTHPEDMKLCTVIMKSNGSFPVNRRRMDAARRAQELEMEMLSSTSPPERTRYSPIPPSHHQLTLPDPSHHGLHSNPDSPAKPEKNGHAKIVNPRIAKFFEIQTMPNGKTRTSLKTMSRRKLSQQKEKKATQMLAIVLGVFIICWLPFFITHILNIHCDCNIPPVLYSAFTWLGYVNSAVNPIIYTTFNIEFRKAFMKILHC

Sequence of D(1A) dopamine receptor (P18901 whole entry): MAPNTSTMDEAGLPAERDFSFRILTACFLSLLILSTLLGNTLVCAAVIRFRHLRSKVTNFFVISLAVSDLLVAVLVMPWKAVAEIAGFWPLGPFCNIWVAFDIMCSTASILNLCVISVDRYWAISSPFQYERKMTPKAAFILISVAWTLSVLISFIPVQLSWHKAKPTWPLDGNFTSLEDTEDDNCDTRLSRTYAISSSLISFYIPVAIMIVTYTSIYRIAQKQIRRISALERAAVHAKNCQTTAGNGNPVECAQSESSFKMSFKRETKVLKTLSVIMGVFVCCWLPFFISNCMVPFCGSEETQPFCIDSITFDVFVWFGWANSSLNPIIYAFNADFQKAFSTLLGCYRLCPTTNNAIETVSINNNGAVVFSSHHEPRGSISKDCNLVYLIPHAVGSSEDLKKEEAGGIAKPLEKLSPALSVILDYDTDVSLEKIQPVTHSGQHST
Sequence of D(1A) dopamine receptor (Rattus norvegicus) (P18901 whole entry): as above

## CN1Cc2ccccc2[C@@H]2c3ccc(O)c(O)c3CC[C@H]21
[1]
  K0.5: 477 nM
[2]
  Stimulation: 22%
[3]
  EC50: > 10 µM
[4]
  K0.5: 61 nM

## NCCc1ccc(O)c(O)c1 [DOPAMINE]
[1]
  K0.5: 267 nM
[2]
  Stimulation: 100%

## C=CCN1Cc2ccccc2[C@@H]2c3cc(O)c(O)cc3CC[C@H]21
[1]
  K0.5: 328 nM
[2]
  Stimulation: 32%
[3]
  EC50: > 10 µM
[4]
  K0.5: 182 nM

## Oc1cc2c(cc1O)CC(NCc1ccccc1)CC2 (configuration not stated)
[1]
  K0.5: > 1000 nM
[2]
  Stimulation: 25%
[3]
  EC50: > 10 µM
[4]
  K0.5: 335 nM

## CN1CCc2cc(Cl)c(O)cc2[C@@H](c2ccccc2)C1
[4]
  K0.5: 600 nM

## C=CCN1CCc2c(cc(O)c(O)c2Cl)[C@@H](c2ccccc2)C1
[1]
  K0.5: 4 nM
[2]
  Stimulation: 94%
[4]
  K0.5: 73 nM

## Oc1cc2c(cc1O)[C@@H]1c3ccccc3CN[C@@H]1CC2 (relative stereo)
[1]
  K0.5: > 1000 nM
[2]
  Stimulation: 17%
[4]
  K0.5: > 1000 nM

## CCCN1Cc2ccccc2[C@@H]2c3cc(O)c(O)cc3CC[C@H]21
[1]
  K0.5: 326 nM
[2]
  Stimulation: 36%
[3]
  EC50: > 10 µM
[4]
  K0.5: 27 nM

## NC[C@@H]1O[C@H](c2ccccc2)Cc2c1ccc(O)c2O
[1]
  K0.5: 0.9 nM
[2]
  Stimulation: 96%
[4]
  K0.5: 41 nM

## Oc1ccc2c(c1O)CCC(NCc1ccccc1)C2 (configuration not stated)
[1]
  K0.5: > 1000 nM
[2]
  Stimulation: 38%
[3]
  EC50: > 1 µM
[4]
  K0.5: > 1000 nM

## NC[C@@H]1O[C@H](C23CC4CC(CC(C4)C2)C3)Cc2c1ccc(O)c2O
[2]
  Stimulation: 92%

## CCCN1CCC[C@@H]2Cc3n[nH]cc3C[C@H]21
[1]
  K0.5: > 10000 nM
[4]
  K0.5: 49 nM

## Oc1ccc([C@@H]2CNCc3sccc32)cc1O
[1]
  K0.5: 61 nM
[2]
  Stimulation: 120%
[3]
  EC50: 0.7 µM
[4]
  K0.5: 142 nM

## Oc1cc2c(cc1O)[C@H]1c3ccccc3CN[C@@H]1CC2 [DIHYDREXIDINE]
[1]
  K0.5: 2.3 nM
[2]
  Stimulation: 120%
[4]
  K0.5: 43.8 nM
